Bioassay records deposited in PubChem BioAssay by Johns Hopkins Ion Channel Center.
MrgX1 antag: antagonists of human MrgX1 receptor | B-score at 10 µM | 310,000 compounds, 1.3% hits | MRGX1-HEK293 calcium flux, Fluo-4, BAM8-22 antagonism; stronger effect = lower value | Q96LB2 | AID 588676;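 active = calcium-response B-score plate-corrected more than 3 library SD below zero, starting fluorescence within 5 deviations, no agonist response on first addition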;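 also: peak minus trough fluorescence over baseline after final BAM8-22 challenge near maximal dose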
Target sequence (Q96LB2 whole entry, looked up): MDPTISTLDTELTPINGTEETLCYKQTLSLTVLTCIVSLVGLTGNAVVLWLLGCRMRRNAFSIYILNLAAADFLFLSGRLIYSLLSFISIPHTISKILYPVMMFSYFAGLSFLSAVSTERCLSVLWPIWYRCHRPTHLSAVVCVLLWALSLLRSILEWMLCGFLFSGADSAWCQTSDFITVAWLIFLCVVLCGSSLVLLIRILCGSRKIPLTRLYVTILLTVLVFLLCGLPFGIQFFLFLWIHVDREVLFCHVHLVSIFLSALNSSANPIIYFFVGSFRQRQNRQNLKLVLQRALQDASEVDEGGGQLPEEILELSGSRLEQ
RGS4 block: human RGS4 inhibition. P49798. HEK293 M3R/RGS4 inducible, Fluo-4 calcium flux; stronger effect = higher value; triggered by carbachol at its EC20. B-score at 10 µM. 310,000 compounds, 0.45% hits;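 active = B-score, a plate-corrected calcium signal, over three deviations above library mean, with baseline fluorescence within five deviations of library mean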;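 also: RGS4 expression induced by doxycycline in cells with stable M3 receptor; B-score is computed from the integrated fluorescence ratio over baseline after carbachol; higher B-score means a larger calcium signal and so more RGS4 inhibition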
Target sequence (P49798 whole entry, looked up): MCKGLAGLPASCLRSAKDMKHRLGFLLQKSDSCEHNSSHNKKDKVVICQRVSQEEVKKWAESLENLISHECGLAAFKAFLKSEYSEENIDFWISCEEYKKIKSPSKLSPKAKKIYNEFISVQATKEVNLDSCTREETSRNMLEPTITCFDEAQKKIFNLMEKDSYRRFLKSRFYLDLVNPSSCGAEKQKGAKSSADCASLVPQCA
MrgX1 allo act: allosterically activates human MrgX1 receptor signaling; MrgX1-HEK293, Fluo-4 calcium flux, FDSS; stronger effect = higher value; B-score at 10 µM; 310,000 compounds, 0.63% hits; Q96LB2;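 active = plate-corrected calcium response at least 3 library SD above typical, normal starting fluorescence, not activating the receptor alone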;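 also: compound read alongside a low EC10 to EC30 dose of BAM8-22 agonist; peak minus trough fluorescence over baseline measured at the second addition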
MrgX1 ag: activates human MrgX1 receptor signaling; AID 588627; MrgX1-HEK293 cells, Fluo-4 calcium fluorescence, agonist mode; stronger effect = higher value; Q96LB2; B-score at 10 µM; 310,000 compounds, 0.44% hits;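 active = calcium response B-score plate-corrected fluorescence ratio at least 3 library SD, with starting fluorescence B-score inside 5 SD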
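Material: MrgX1-expressing HEK293 cells; input: 15,000 cells per well; doses: test compound given as first of three sequential additions; schedule: overnight plating before 1 h dye loading; technique: Fluo-4 NW calcium-flux fluorescence, kinetic read; evaluation: baseline-normalised fluorescence change ratio, B-scored; control set: plate-wise positive and negative controls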
RGS4 pot: RGS4 potentiation or activation | HEK293 M3R/inducible RGS4, carbachol calcium flux Fluo4; stronger effect = lower value | B-score at 10 µM | 310,000 compounds, 0.92% hits | AID 463111;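 active = B-score of the integrated calcium signal more than 4 SD below the library mean, with starting fluorescence not abnormally high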;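 also: negative B-score means reduced calcium response which marks RGS4 activation or potentiation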
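Also added: carbachol at ECmax as muscarinic agonist stimulus; Assay system: HEK293 cells with stable M3R and inducible RGS4; Timing: overnight RGS4 induction, 30 min dye load 37 °C, 20 min compound RT; Measured by: Fluo4-AM (2 µM) calcium-flux fluorescence, kinetic read.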
MrgX1 ant reconf: confirmation of human MrgX1 receptor antagonists; shares compounds with MrgX1 antag; MrgX1-HEK293, BAM8-22 calcium flux, Fluo-4; stronger effect = lower value; remaining BAM8-22 calcium response % of control (stronger effect = lower value), % at 10 µM; 2,300 compounds, 19% hits;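 active = remaining agonist calcium response no higher than 100% minus 3 SD of agonist-only control wells, with starting fluorescence near control levels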;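 also: agonist BAM8-22 given at a near maximal EC90 to ECmax level; peak minus minimum fluorescence divided by baseline after agonist addition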
HEK293 Ca flux: MrgX1 antagonist counter-screen hit in parental HEK293 cells | shares compounds with MrgX1 antag | Fluo-4 calcium fluorescence, FDSS | fluorescence ratio F(max-min)/F0 at 10 µM | 4,000 compounds, 2% hits | AID 624111;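 active = duplicate-averaged calcium fluorescence ratio at least three times the standard deviation of buffer wells, a nonspecific response in parental cells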
HEK293 Ca counter: activity in parental HEK293 cells without MrgX1; shares compounds with MrgX1 antag; parental HEK293 calcium flux, Fluo-4 fluorescence ratio; stronger effect = higher value; fluorescence ratio F(max-min)/F0 at 10 µM; 4,000 compounds, 0.4% hits; AID 624114;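 active = calcium fluorescence ratio, averaged over duplicates, at least 3 SD of the buffer-well ratio, meaning a nonspecific response in receptor-free cells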;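 also: untransfected parental HEK293 lacking MrgX1 used as counterscreen for MrgX1 allosteric activators; fluorescence change taken during the second addition on a kinetic imager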
HEK293 Ca cntr2: activity in parental HEK293 cells lacking MrgX1 receptor | Fluo-4 calcium fluorescence (FDSS); stronger effect = higher value | shares compounds with MrgX1 antag | AID 624115 | 4,000 compounds, 8.7% hits | fluorescence ratio F(max-min)/F0 at 10 µM;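 active = calcium fluorescence ratio at least three times the spread of buffer wells, meaning a non-specific response in parental cells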
A number is an active result; . = inactive; / = not tested or not shown. A selection: hits, their analogues and other compounds. The true share with any hit is near 3.5%.

SMILES | MrgX1 antag | RGS4 block | MrgX1 allo act | MrgX1 ag | RGS4 pot | MrgX1 ant reconf | HEK293 Ca flux | HEK293 Ca counter | HEK293 Ca cntr2
COC(=O)c1ccc2c(=O)sc(N3CCC(C(N)=O)CC3)nc2c1 | -7.6 | . | . | . | . | . | . | . | .
CC(=O)c1cccc(OCc2cc(C(=O)N3CCSCC3)no2)c1 | -9 | . | . | . | . | . | . | . | .
Oc1ccccc1-c1nnc(SCCN2CCOCC2)n1Cc1ccccc1 | -6.8 | . | . | . | . | . | . | . | .
CC(=O)N(C)c1ccc(OCC(O)Cn2c(C)nc3ccccc32)cc1 (stereo not given) | . | . | . | . | . | / | / | / | /
O=C1CC(C(=O)O)C2(CCCC2)O1 (stereo not given) | -5.2 | . | . | . | . | . | . | . | .
c1ccc(N2CCN(c3ncnc4sc5c(c34)CCC5)CC2)cc1 | . | . | . | . | . | / | / | / | /
COc1ccc(-n2c(CNC(=O)c3cccs3)n[nH]c2=S)cc1 | -4.8 | . | . | . | . | . | . | . | .
COc1ccc2c(=O)c(N3C(=O)c4ccccc4C3=O)c(C)oc2c1 | -5.2 | . | . | . | . | . | . | . | .
CCC(C)[C@H](NC(=O)Nc1ccccc1F)C(=O)OC (stereo not given in full) | . | . | . | . | . | / | / | / | /
CCOC(=O)C[C@H]1c2cc(F)ccc2S(=O)(=O)N1C1CCCCC1 | -6.4 | . | . | . | . | . | . | . | .
COc1ccccc1NS(=O)(=O)c1ccc(-c2cnc(C3CC3)o2)cc1 | -5.2 | . | . | . | . | . | . | . | .
CCCCN1CC[C@H]2C=CC[C@@H](C(=O)Nc3ccccc3)[C@H]2C1=O | . | . | . | . | . | / | / | / | /
CCCCNC(=O)C(NS(=O)(=O)c1cccc2nsnc12)c1ccccc1 (stereo not given) | . | . | . | . | . | / | / | / | /
CN(/N=C/c1ccc(-c2ccc([N+](=O)[O-])cc2)o1)c1ccccc1 | -11 | . | . | . | . | . | . | . | .
Cc1nc2n(n1)C(c1ccccc1)C1=C(CC(c3ccco3)CC1=O)N2 (stereo not given) | -7.9 | . | . | . | . | . | . | . | .
COc1ccc(OC)c2c(=O)cc(C(=O)O)[nH]c12 | . | . | . | . | . | / | / | / | /
Cc1nnc(NC(=O)CSc2nnc(CCc3nc4ccccc4[nH]3)n2C)s1 | -4.6 | . | . | . | . | . | . | . | .
Cc1ccc2c(c1)[C@H]1[C@H](CO2)[C@H](c2ccccc2)[C@]2(C)C(=O)Nc3cc(Cl)ccc3C(=O)N12 | . | / | . | . | / | / | / | / | /
O=C(CSc1ncn[nH]1)N1CCOCC1 | . | . | . | . | . | / | / | / | /
Oc1c(C=Nc2cccnc2)sc2ccccc12 | -4.9 | . | . | . | . | . | . | . | .
Cc1cc(OC(C)C(=O)Nc2ccncc2)ccc1Cl (stereo not given) | . | . | . | . | . | / | / | / | /
CN(C)S(=O)(=O)c1cccc(NC(=O)c2ccc(S(=O)(=O)N3CCCCC3)cc2)c1 | . | . | . | . | . | / | / | / | /
O=C(NCC(c1cccnc1)N1CCN(c2ccc(F)cc2)CC1)c1ccccc1 (stereo not given) | . | . | . | . | . | / | / | / | /
O=C(CCC(=O)Nc1cccnc1)Nc1cccnc1 | -4.8 | . | . | . | . | . | . | . | .
Oc1oc(-c2ccccc2)nc1/C=N/c1nccs1 | . | . | . | . | . | / | / | / | /
SMILES | MrgX1 antag | RGS4 block | MrgX1 allo act | MrgX1 ag | RGS4 pot | MrgX1 ant reconf | HEK293 Ca flux | HEK293 Ca counter | HEK293 Ca cntr2
Cc1ccc(NC(=O)Nc2ccc(F)c(Cl)c2)cc1 | -6.8 | . | . | . | . | 62% | . | . | .
CC(C)(CNC(=O)c1ccc(NS(=O)(=O)c2ccc(Br)cc2)cc1)N1CCOCC1 | -6.5 | . | . | . | . | 51% | . | . | .
COC(=O)c1ccc2c(=O)n(CCCCCC(=O)O)c(=S)[nH]c2c1 | . | . | . | . | . | / | / | / | /
COc1ccccc1NC(=O)c1cc2ccccc2nc1C | . | . | . | . | . | / | / | / | /
Nc1cc(=O)[nH]n1C1CCCCC1 | . | . | . | . | . | / | / | / | /
CNC(=O)CSc1nnc(-c2cccnc2)n1-c1ccc(C)cc1 | -5.64 | . | . | . | . | . | . | . | .
CCOc1ccc(C(=O)CCC(=O)Nc2ccc(C)cn2)cc1 | -5.7 | . | . | . | . | 81% | . | . | .
O=C(COC(=O)c1cccnc1Nc1ccccc1F)NCCN1C(=O)CSC1=O | -12 | . | . | . | . | . | . | . | .
COC1=NS(=O)(=O)c2ccccc21 | . | . | . | . | . | / | / | / | /
COc1ccc(CNC(=O)CSc2nnnn2-c2ccccc2)cc1 | -9.9 | . | . | . | . | . | . | . | .
CC(=O)c1cc2c(cc1NC(=O)CSc1nc3ccccc3[nH]1)OCO2 | -6.6 | . | . | . | . | 75% | . | . | .
O=C(c1ccc(-c2cccc(Cl)c2Cl)o1)N1CCOCC1 | . | . | . | . | . | / | / | / | /
CN(C)CCNC(=O)c1sc2nc(-c3ccccc3)cc(C(F)(F)F)c2c1N | -7.7 | . | . | . | . | . | . | . | .
CCCCOc1ccc(CSc2nnc(C)n2N)cc1[N+](=O)[O-] | . | . | . | . | . | / | / | / | /
CCCCOc1ccc(NC(=O)CSc2cccc3cccnc23)cc1 | -6.7 | . | . | . | . | . | . | . | .
